Experimental data taken from ChEMBL document CHEMBL1148332, “Mitomycin dimers: polyfunctional cross-linkers of DNA” (2004).

Experiments:
Nucleic Acid [1] = assay: Concentration of compound required for cross linking 50% of T-7 DNA, Acid; type: functional
Procedure, shortened: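 T-7 coliphage DNA was incubated with drug at 5–200 μM in citrate phosphate, 10 mM Na⁺, pH 4.0, aerobically for 4 h. The cross-linked fraction came from Hoechst 33258 fluorescence (ex 355/em 460 nm) read before and after a 95 °C heat and ice chill, relative to a drug-free control; ICL50 is the drug concentration giving 50% cross-linking.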

Nucleic Acid [2] = assay: Compound was tested on efficacy of Cross-Linking of tyrT DNA, acid at >400 uM; type: functional
Procedure, shortened: (§1)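 The labeled 162-bp tyrT DNA fragment was incubated with drug in citrate phosphate, pH 4.0, aerobically for 2 h. It was ethanol-precipitated, denatured at 94 °C for 4 min, and resolved on an 8% denaturing polyacrylamide gel at about 55 °C; cross-linked bands were detected by phosphor screen.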

Nucleic Acid [3] = assay: Compound was tested on efficacy of Cross-Linking of pBR322 DNA, acid at 1 uM; type: functional
Procedure, shortened: (§2)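 The 3'-³²P-labeled, EcoRI-linearized pBR322 DNA was incubated with drug in 10 mM sodium phosphate, pH 4, aerobically for 2 h with no reductant. It was heat-denatured in DMSO strand-separation buffer and separated on 1% agarose, and percent cross-linked DNA was quantified by phosphorimaging.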

Tumor Cell line = assay: In vitro anticancer activity against cultured 60 human tumor cell lines; type: functional
Procedure, shortened: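 NCI screen panel of about 60 human tumor cell lines from nine tissue types. GI50 is the concentration causing 50% growth inhibition, reported as the mean-graph midpoint (mean of the individual cell-line GI50 values).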

Nucleic Acid [4] = assay: Concentration of compound required for cross linking 50% of pBR322 DNA, Na2S2O4; type: functional
Procedure, shortened: (§3)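 pBR322 DNA linearized with EcoRI and 3'-end labeled with α-³²P-dATP by Klenow. About 100 ng was mixed with drug at various concentrations in 10 mM sodium phosphate/1 mM EDTA, pH 7.5, argon-deaerated, then reduced with dithionite for 45 min at room temperature. It was then denatured in 30% DMSO strand-separation buffer at 90 °C for 5 min, run on 1% agarose, and the cross-linked fraction quantified by phosphorimaging.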

Nucleic Acid [5] = assay: Concentration of compound required for cross linking 50% of tyrT DNA, Na2S2O4; type: functional
Procedure, shortened: (§4)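 The 5'-³²P-labeled 162-bp tyrT DNA fragment (10 ng) was mixed with drug at various concentrations in Tris/EDTA buffer and deaerated with nitrogen. Dithionite was added from a 50 mM stock, and the mix was kept on ice in the dark for 1 h. After ethanol precipitation it was denatured at 94 °C for 4 min and run on an 8% denaturing polyacrylamide gel; cross-linked species were quantified by phosphor screen.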

Nucleic Acid [6] = assay: Concentration of compound required for cross linking 5% of tyrT DNA, Na2S2O4; type: functional; procedure, shortened: as §4
Nucleic Acid [7] = assay: Concentration of compound required for cross linking 50% of T-7 DNA, Na2S2O4; type: functional
Procedure, shortened: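 T-7 coliphage DNA (100 μM) with drug at 0.5–15 μM in 0.015 M Tris·HCl, pH 7.4, was deaerated and given a 10-fold molar excess of Na₂S₂O₄ for 60 min under argon. Hoechst 33258 (100 nM) fluorescence (ex 355/em 460 nm) was read before and after heating at 95 °C and chilling. Cross-linked fraction was taken relative to a drug-free control; ICL50 is the concentration giving 50% cross-linked DNA.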

Nucleic Acid [8] = assay: Apparent binding constant against calf thymus DNA was determined; type: nucleic-acid assay; conditions: Bos taurus
Nucleic Acid [9] = assay: Compound was tested on efficacy of Cross-Linking of pBR322 DNA, acid at 40 uM; type: functional; procedure, shortened: as §2
Nucleic Acid [10] = assay: Concentration of compound required for cross linking 50% T-7 DNA, Acid; type: functional
Procedure, shortened: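 T-7 coliphage DNA (100 μM) with drug at 5–200 μM in citrate phosphate buffer, 10 mM Na+, pH 4.0, incubated aerobically 4 h. Diluted into 5 mM Tris/0.5 mM EDTA pH 8.0 with 100 nM Hoechst 33258; fluorescence (ex 355/em 460 nm) read before and after heat denaturation (95 °C, 5 min), ice chill and room-temperature renaturation. Cross-linked fraction computed against drug-free controls; ICL50 = drug concentration giving 50% cross-linked DNA.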

Nucleic Acid [11] = assay: Compound was tested on efficacy of Cross-Linking of tyrT DNA, acid at a concentration 400 uM; type: functional; procedure, shortened: as §1
Nucleic Acid [12] = assay: Compound was tested on efficacy of Cross-Linking of pBR322 DNA, Na2S2O4; type: functional; procedure, shortened: as §3

CO[C@@]12[C@H](COC(N)=O)C3=C(C(O)=C(C)/C(=N\CCCN(C)CCC/N=C4/C(=O)C5=C(C(O)=C4C)N4CC6NC6[C@]4(OC)[C@@H]5COC(N)=O)C3=O)N1C[C@@H]1N[C@@H]12 (some centres not stated)
ICL50 (Nucleic Acid [1]): 20 µM
Cross linking (Nucleic Acid [2]): 1.8%
inhibition (Nucleic Acid [3]): 10%
GI50 (Tumor Cell line): 2.51 µM
ICL50 (Nucleic Acid [4]): 0.5 µM
ICL50 (Nucleic Acid [5]): 150 µM
ICL5 (Nucleic Acid [6]): 10 µM
ICL50 (Nucleic Acid [7]): 1.5 µM
K app (Nucleic Acid [8]): 80000 M⁻¹

CO[C@@]12[C@H](COC(N)=O)C3=C(C(=O)C(C)=C(NCCCCCCCCCCCCNC4=C(C)C(=O)C5=C(C4=O)[C@@H](OC(N)=O)[C@@]4(OC)[C@H]6N[C@H]6CN54)C3=O)N1C[C@@H]1N[C@@H]12
Cross linking (Nucleic Acid [9]): 10%
GI50 (Tumor Cell line): 4.47 µM
ICL50 (Nucleic Acid [4]): 1.7 µM

CO[C@@]12[C@H](COC(N)=O)C3=C(C(=O)C(C)=C(N)C3=O)N1C[C@@H]1N[C@@H]12 [MITOMYCIN]
GI50 (Tumor Cell line): 0.832 µM
ICL50 (Nucleic Acid [5]): Infinity
ICL5 (Nucleic Acid [6]): 55 µM
ICL50 (Nucleic Acid [7]): 10 µM
K app (Nucleic Acid [8]): 17000 M⁻¹
ICL50 (Nucleic Acid [10]): > 200 µM

CO[C@@]12[C@H](COC(N)=O)C3=C(C(=O)C(C)=C(NCCCCNC4=C(C)C(=O)C5=C(C4=O)[C@@H](OC(N)=O)[C@@]4(OC)[C@H]6N[C@H]6CN54)C3=O)N1C[C@@H]1N[C@@H]12
ICL50 (Nucleic Acid [1]): > 200 µM
Cross linking (Nucleic Acid [11]): 0.6%
Cross linking (Nucleic Acid [9]): < 10%
GI50 (Tumor Cell line): 69.2 µM
ICL50 (Nucleic Acid [5]): Infinity
ICL5 (Nucleic Acid [6]): 20 µM
ICL50 (Nucleic Acid [7]): 2.6 µM
ICL50 (Nucleic Acid [12]): 3.8 µM
K app (Nucleic Acid [8]): 50000 M⁻¹
